Laboratory results: ChEMBL document CHEMBL4325822, “Discovery of a tetrazolyl β-carboline with in vitro and in vivo osteoprotective activity under estrogen-deficient conditions” (Medchemcomm, 2018)
pEC50: −log10 of the molar value. Each block holds one compound with its values, some of them ahead of it. Active and inactive are the calls of the source. The calls are words filed in the database; no cut-off is given here.

How the values were obtained:
Calvarial osteoblast [1] = experiment: Increase in Runx2 protein expression in Sprague-Dawley rat calvarial osteoblasts at 10 nM after 48 hrs by Western blot analysis; assay type: functional, cell-based
Procedure, shortened: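 Rat calvarial osteoblasts (pooled 1–2-day pups, collagenase/dispase digests) at 60–70% confluence treated 48 h. Whole-cell lysates immunoblotted with primary antibody overnight at 4 °C, then HRP secondary, with ECL detection. Densitometry gives fold change normalized to β-actin versus untreated cells. Mean ± SEM of three independent experiments.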

[2] = Increase in Runx2 mRNA expression in Sprague-Dawley rat calvarial osteoblasts at 10 nM by RT-PCR method relative to control; assay type: functional, Calvarial osteoblast
Calvarial osteoblast [3] = experiment: Increase in OCN protein expression in Sprague-Dawley rat calvarial osteoblasts at 10 nM after 48 hrs by Western blot analysis; assay type: functional, cell-based
Procedure, shortened: (§1)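 Rat calvarial osteoblasts at 60-70% confluence were treated 48 h. Whole-cell lysates were blotted, blocked in 5% milk, and probed with primary antibody overnight at 4 °C, then with HRP secondary and ECL detection. Densitometry was normalized to β-actin; fold change versus untreated cells, three independent experiments, mean ± SEM.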

[4] = Induction of osteoblast differentiation in Sprague-Dawley rat calvarial osteoblasts assessed as alkaline phosphatase activity at 10 nM after 48 hrs using PNPP as substrate by spectrophotometric method relative to control; assay type: functional
Procedure, shortened: (§2)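 Calvarial osteoblasts at 2 × 10³ cells/well. Treated 48 h with varied concentrations in differentiation medium (5% charcoal-treated FBS, 10 mM β-glycerophosphate, 50 µg·mL⁻¹ ascorbic acid). Total ALP read with PNPP substrate at 405 nm. Cell-free wells check for compound interference with substrate or absorbance.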

Calvarial osteoblast [5] = experiment: Osteogenic activity in Sprague-Dawley rat calvarial osteoblasts assessed as mineralized nodule formation at 10 nM after 21 days by alizarin red-S staining based light microscopic method; assay type: functional, cell-based
Procedure, shortened: (§3)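 Osteoblasts at 10,000–15,000 cells/cm² in duplicate plates, 21 days in differentiation medium, medium changed every 48 h. Cells fixed in 4% PFA, stained with alizarin red-S (40 mM, pH 4.5, 30 min) and photographed. Stain extracted with 10% acetic acid, pH brought to 4.5 with ammonium hydroxide, read at 405 nm, normalized to cell number.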

Calvarial osteoblast [6] = experiment: Osteogenic activity in Sprague-Dawley rat calvarial osteoblasts assessed as mineralized nodule formation at 10 nM after 21 days by alizarin red-S staining based colorimetric method; assay type: functional; procedure, shortened: as §3
Calvarial osteoblast [7] = experiment: Increase in BMP2 protein expression in Sprague-Dawley rat calvarial osteoblasts at 10 nM after 48 hrs by Western blot analysis; assay type: functional, cell-based; procedure, shortened: as §1
[8] = Increase in OCN mRNA expression in Sprague-Dawley rat calvarial osteoblasts at 10 nM by RT-PCR method relative to control; assay type: functional, Calvarial osteoblast
Procedure, shortened: (§4)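 Primary calvarial osteoblasts were lysed in TRIzol after treatment, and total RNA was extracted. Transcripts were quantified by real-time PCR using the comparative CT (ΔΔCT) method.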

Calvarial osteoblast [9] = experiment: Cytotoxicity against Sprague-Dawley rat calvarial osteoblasts assessed as reduction in cell viability at 0.000001 to 1 uM after 48 hrs by MTT assay; assay type: cell-based
Procedure, shortened: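 Osteoblasts came from pooled calvaria of 1-2-day-old Sprague-Dawley pups, isolated by sequential dispase/collagenase digestion. Cells were exposed to compound at 1 pM to 1 µM for 48 h, and viability was measured by MTT.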

[10] = Increase in BMP2 mRNA expression in Sprague-Dawley rat calvarial osteoblasts at 10 nM by RT-PCR method relative to control; assay type: functional, Calvarial osteoblast; procedure, shortened: as §4
[11] = Induction of osteoblast differentiation in Sprague-Dawley rat calvarial osteoblasts assessed as alkaline phosphatase activity after 48 hrs using PNPP as substrate by spectrophotometric method; assay type: functional, cell-based; settings: Rattus norvegicus, Sprague-Dawley, Calvarial osteoblast, 48 h; read-out: EC50; procedure, shortened: as §2
[12] = Induction of osteoblast differentiation in Sprague-Dawley rat calvarial osteoblasts assessed as alkaline phosphatase activity at 10 pM after 48 hrs using PNPP as substrate by spectrophotometric method relative to control; assay type: functional; procedure, shortened: as §2
[13] = Induction of osteoblast differentiation in Sprague-Dawley rat calvarial osteoblasts assessed as alkaline phosphatase activity at 1 nM after 48 hrs using PNPP as substrate by spectrophotometric method relative to control; assay type: functional; procedure, shortened: as §2
[14] = Induction of osteoblast differentiation in Sprague-Dawley rat calvarial osteoblasts assessed as alkaline phosphatase activity at 100 nM after 48 hrs using PNPP as substrate by spectrophotometric method relative to control; assay type: functional; procedure, shortened: as §2

- pEC50 [11]: 5.92
SMILES: CCOC(=O)c1cc2c([nH]c3ccccc32)c(C(NCc2ccc(OC)cc2)c2nnnn2C(C)(C)C)n1 (configuration not stated)
- Activity (Calvarial osteoblast [1]): Active
- fold change (FC) [2]: 1.8 - 4.6
- Activity (Calvarial osteoblast [3]): Active
- Emax at 0.01 µM [4]: 75%
- Activity (Calvarial osteoblast [5]): Active
- Activity (Calvarial osteoblast [6]): 52%
- Activity (Calvarial osteoblast [7]): Active
- fold change (FC) [8]: 1.8 - 4.6
- Activity (Calvarial osteoblast [9]): Non-Toxic
- fold change (FC) [10]: 1.8 - 4.6

- pEC50 [11]: 6.28
SMILES: COC(=O)c1cc2c([nH]c3ccccc32)c(C(c2nnnn2C2CCCCC2)N2CCN(C)CC2)n1 (configuration not stated)
- Emax at 10 pM [12]: 30%

- pEC50 [11]: 6.26
SMILES: COC(=O)c1cc2c([nH]c3ccccc32)c(C=O)n1
- Emax at 0.001 µM [13]: 24%

- pEC50 [11]: 6.03
SMILES: CCOC(=O)c1cc2c([nH]c3ccccc32)c(C(c2nnnn2C(C)(C)C)N2CCN(CC)CC2)n1 (configuration not stated)
- Emax at 0.1 µM [14]: 14%
